Experiment [1] addresses T1, P-selectin (Homo sapiens) (UniProt P16109).
T1 sequence (whole entry): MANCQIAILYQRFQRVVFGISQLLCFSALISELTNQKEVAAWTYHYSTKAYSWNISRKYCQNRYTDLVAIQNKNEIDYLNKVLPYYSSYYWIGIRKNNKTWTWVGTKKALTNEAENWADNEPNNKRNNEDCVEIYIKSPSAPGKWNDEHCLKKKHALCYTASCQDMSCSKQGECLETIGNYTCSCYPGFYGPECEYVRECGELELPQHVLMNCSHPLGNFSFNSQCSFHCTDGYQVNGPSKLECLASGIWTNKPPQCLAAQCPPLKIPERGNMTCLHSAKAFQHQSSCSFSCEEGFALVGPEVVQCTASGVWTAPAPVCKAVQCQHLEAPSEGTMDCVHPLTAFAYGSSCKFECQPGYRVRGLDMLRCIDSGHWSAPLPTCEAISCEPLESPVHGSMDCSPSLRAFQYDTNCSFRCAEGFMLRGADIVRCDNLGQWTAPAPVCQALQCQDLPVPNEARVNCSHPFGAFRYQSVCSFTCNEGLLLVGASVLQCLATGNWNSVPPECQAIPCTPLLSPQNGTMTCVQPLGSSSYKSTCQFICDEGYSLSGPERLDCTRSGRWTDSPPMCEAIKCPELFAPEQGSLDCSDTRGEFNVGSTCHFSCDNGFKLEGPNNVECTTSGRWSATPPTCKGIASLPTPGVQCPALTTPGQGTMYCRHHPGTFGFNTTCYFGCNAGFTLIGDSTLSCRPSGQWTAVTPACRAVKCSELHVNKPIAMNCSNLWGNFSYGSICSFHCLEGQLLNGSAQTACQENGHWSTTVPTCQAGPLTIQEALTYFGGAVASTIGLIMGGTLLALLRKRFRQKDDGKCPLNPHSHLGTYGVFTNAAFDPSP
In words: In vitro inhibitory activity against sialyl Lewis X expressing HL60 cell binding Selectin P at 20 mM concentration. The class given is cell-based. Particulars: HL-60.

Experiment [2] has as its target T2, E-selectin (Homo sapiens) (UniProt P16581).
T2 sequence (whole entry): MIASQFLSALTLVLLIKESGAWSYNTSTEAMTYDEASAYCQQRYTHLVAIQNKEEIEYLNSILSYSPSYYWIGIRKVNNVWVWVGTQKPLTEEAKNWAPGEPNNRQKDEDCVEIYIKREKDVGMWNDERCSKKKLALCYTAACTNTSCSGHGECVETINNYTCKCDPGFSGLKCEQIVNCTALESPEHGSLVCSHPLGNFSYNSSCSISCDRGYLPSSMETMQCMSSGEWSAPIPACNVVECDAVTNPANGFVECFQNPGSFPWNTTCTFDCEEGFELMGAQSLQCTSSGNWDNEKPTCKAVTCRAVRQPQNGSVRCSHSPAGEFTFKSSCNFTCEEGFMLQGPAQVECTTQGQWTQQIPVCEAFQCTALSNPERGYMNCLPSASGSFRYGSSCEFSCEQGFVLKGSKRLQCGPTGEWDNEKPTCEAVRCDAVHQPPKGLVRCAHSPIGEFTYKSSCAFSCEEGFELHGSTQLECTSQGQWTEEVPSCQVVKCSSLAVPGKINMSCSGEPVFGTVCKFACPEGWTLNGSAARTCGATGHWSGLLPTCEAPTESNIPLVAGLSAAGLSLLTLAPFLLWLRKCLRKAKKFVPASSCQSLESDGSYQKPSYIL
Nature of the experiment: In vitro inhibitory activity against sialyl Lewis X expressing HL60 cell binding to recombinant human E-selectin at 20 mM concentration. The format is cell-based. The settings on record: HL-60. In a few lines: (§1)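 Human E-selectin (lectin, EGF and two complement repeats) fused to mouse IgG was captured on anti-mouse IgG magnetic beads overnight at 4 °C. Wells were pre-blocked with 3% BSA/PBS. Compound in PBS was mixed with calcein-labelled HL60 cells (10⁷/mL, RPMI 1640 + 10% FCS) and beads (4 × 10⁶/mL) for 10 min at room temperature. Unbound cells were removed magnetically with two PBS washes, and bound cells were lysed in 1% NP40.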

For experiment [3], the target named is T3, L-selectin (Mus musculus) (UniProt P18337).
T3 sequence (whole entry): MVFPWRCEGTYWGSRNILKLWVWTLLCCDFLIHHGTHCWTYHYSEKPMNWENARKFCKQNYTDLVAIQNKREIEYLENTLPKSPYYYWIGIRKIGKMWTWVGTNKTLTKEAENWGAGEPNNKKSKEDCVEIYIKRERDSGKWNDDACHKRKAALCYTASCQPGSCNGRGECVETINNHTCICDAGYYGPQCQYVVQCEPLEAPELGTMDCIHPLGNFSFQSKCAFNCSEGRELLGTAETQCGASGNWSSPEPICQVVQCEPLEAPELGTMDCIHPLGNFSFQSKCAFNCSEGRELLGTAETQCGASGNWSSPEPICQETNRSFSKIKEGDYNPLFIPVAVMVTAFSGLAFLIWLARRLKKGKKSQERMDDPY
In words: In vitro inhibitory activity against sialyl Lewis X expressing HL60 cell binding to Selectin L at 8 mM concentration. The class given is cell-based. The settings on record: HL-60.

The target of experiment [4] is T3, L-selectin (Mus musculus). Nature of the experiment: In vitro inhibitory activity against sialyl Lewis X expressing HL60 cell binding to L-selectin at 6 mM concentration. The settings on record: HL-60. The format is cell-based.
A further experiment addresses T4, E-selectin (Homo sapiens, UniProt P16581).
T4 sequence (P16581 whole entry): T2 sequence (whole entry)
Nature of the experiment: In vitro inhibition of HL60 (human leukemia) cell binding to human recombinant e-selectin. The class given is cell-based, HL-60. The method, boiled down:
as §1

A further experiment deals with T5, P-selectin (Homo sapiens, UniProt P16109).
T5 sequence (P16109 whole entry): T1 sequence (whole entry)
In words: In vitro inhibitory activity against sialyl Lewis X expressing HL60 cell binding Selectin P. The class given is cell-based, HL-60.

For experiment [5], the target named is T1, P-selectin (Homo sapiens). In words: In vitro inhibitory activity against sialyl Lewis X expressing HL60 cell binding Selectin P at 23 mM concentration. The format is cell-based. The settings on record: HL-60.
For experiment [6], the target named is T3, L-selectin (Mus musculus). In words: In vitro inhibitory activity against sialyl Lewis X expressing HL60 cell binding Selectin L at 6 mM concentration. The format is cell-based. The settings on record: HL-60.
Experiment [7] deals with T2, E-selectin (Homo sapiens). In words: In vitro inhibitory activity against sialyl Lewis X expressing HL60 cell binding to recombinant human E-selectin at 128 mM concentration. The settings on record: HL-60; 18 mM; in the assay text read “18 mM” for “128 mM”. The format is cell-based. In a few lines: as §1
Another experiment has as its target T6, L-selectin (Mus musculus, UniProt P18337).
T6 sequence (P18337 whole entry): T3 sequence (whole entry)
In words: In vitro inhibitory activity against sialyl Lewis X expressing HL60 cell binding Selectin L. The class given is cell-based, HL-60.

Experiment [8] concerns the target T2, E-selectin (Homo sapiens). In words: In vitro inhibitory activity against sialyl Lewis X expressing HL60 cell binding to recombinant human E-selectin at 40 mM concentration. The class given is cell-based. The settings on record: HL-60. In a few lines: as §1
Experiment [9] has as its target T3, L-selectin (Mus musculus). In words: In vitro inhibitory activity against sialyl Lewis X expressing HL60 cell binding to Selectin L at 6 mM concentration. The format is cell-based. The settings on record: HL-60.

From ChEMBL document CHEMBL1128216, “Rational design and synthesis of small molecule, non-oligosaccharide selectin inhibitors: (alpha-D-mannopyranosyloxy)biphenyl-substituted carboxylic acids” (J Med Chem, 1995) come the findings set out here.

The inhibition is the share of the control response that was lost under treatment. As for `Cc1c(OCC(=O)O)cccc1-c1ccccc1O[C@H]1O[C@H](CO)[C@@H](O)[C@@H](O)[C@@H]1O`, the inhibition in experiment [1], in experiment [2] and in experiment [3] was 0% each time.

What is called IC50 is the concentration that gives 50% inhibition. Regarding `O=C(O)COc1ccc(-c2ccccc2O[C@H]2O[C@H](CO)[C@@H](O)[C@@H](O)[C@@H]2O)cc1`, the inhibition in experiment [4] turned out to be 20%. For the same compound, the IC50 on E-selectin amounted to 6.1 mM; at P-selectin, 20 mM.

As for `O=C(O)CNC(=O)c1cccc(-c2ccccc2O[C@H]2O[C@H](CO)[C@@H](O)[C@@H](O)[C@@H]2O)c1`, the inhibition in experiment [5] was determined as 25%; in [6] it was 0%; in [7] it was 0%.

In the case of `O=C(O)COc1cccc(-c2ccccc2O[C@H]2O[C@H](CO)[C@@H](O)[C@@H](O)[C@@H]2O)c1`, the IC50 is 17 mM at L-selectin, 4.9 mM on E-selectin and 4.9 mM on P-selectin.

`CC(=O)N[C@H]1[C@H]([C@H](O)[C@H](O)CO)O[C@@](O[C@H]2[C@@H](O)[C@@H](CO)O[C@@H](O[C@@H]([C@H](O[C@@H]3O[C@@H](C)[C@@H](O)[C@@H](O)[C@@H]3O)[C@H](C=O)NC(C)=O)[C@H](O)CO)[C@@H]2O)(C(=O)O)C[C@@H]1O` [SIALYL LEWIS X]: the IC50 on L-selectin was determined as 2 mM; at E-selectin it was 3 mM; on P-selectin it was 2 mM.

For `O=C(NC(Cc1ccccc1)C(=O)O)c1ccc(-c2ccccc2O[C@H]2O[C@H](CO)[C@@H](O)[C@@H](O)[C@@H]2O)cc1` (some centres undefined), the IC50 on E-selectin was 11.5 mM.

For the compound `O=S(=O)(O)CCc1cccc(-c2ccccc2O[C@H]2O[C@H](CO)[C@@H](O)[C@@H](O)[C@@H]2O)c1`, on E-selectin, the IC50 was 20 mM.

With `Cc1ccc(OCC(=O)O)cc1-c1ccccc1O[C@H]1O[C@H](CO)[C@@H](O)[C@@H](O)[C@@H]1O`, the IC50 turned out to be 20.2 mM at E-selectin and 12 mM on P-selectin.

On to `N#CCc1cccc(-c2ccccc2O[C@H]2O[C@H](CO)[C@@H](O)[C@@H](O)[C@@H]2O)c1`, for which the inhibition in experiment [5] amounted to 40%. In addition, the results for the IC50 on L-selectin and at E-selectin were 1.5 mM and 7 mM, respectively.

As for `CC(C(=O)O)c1cccc(-c2ccccc2O[C@H]2O[C@H](CO)[C@@H](O)[C@@H](O)[C@@H]2O)c1` (stereo in doubt; 9r) [listing 1 of 2 here], at P-selectin, the IC50 stood at 20 mM.

As to `Cc1ccc(O[C@H]2O[C@H](CO)[C@@H](O)[C@@H](O)[C@@H]2O)c(-c2cccc(OCC(=O)O)c2)c1`, on E-selectin, the IC50 was determined as 14 mM.

As to `O=C(O)Cc1cccc(-c2ccccc2O[C@H]2O[C@H](CO)[C@@H](O)[C@@H](O)[C@@H]2O)c1`, the IC50 on L-selectin came out at 1 mM; at E-selectin, 2 mM; on P-selectin it was 2.6 mM.

In the case of `CC(C(=O)O)c1cccc(-c2ccccc2O[C@H]2O[C@H](CO)[C@@H](O)[C@@H](O)[C@@H]2O)c1` (stereo in doubt; 9r) [listing 2 of 2 here], the inhibition in [8] was 0%; in experiment [9], 40%.
